Experimental data taken from publication PMC9435035 (ACS Omega, 2022).

Legend:
[1] = test system: streptozotocin-induced diabetic Wistar rats; assay: lipid profile in streptozotocin-induced diabetes; type: in vivo, Wistar albino rats; details: STZ-diabetic rats
Summary of the method: (§1)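 STZ-diabetic Wistar rats (n = 8 per group) received test compound at 10 or 20 mg/kg p.o., or glibenclamide 500 μg/kg p.o., once daily for 28 days; controls received vehicle. On day 28, rats were anesthetised with pentobarbital sodium (35 mg/kg) and blood was drawn by cardiac puncture. Serum ALP, SGPT, SGOT, LDL, HDL, TG, total cholesterol, creatinine and insulin were measured. Means ± SEM, one-way ANOVA with Dunnett's test.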

[2] = body weight of STZ-induced diabetic rats; type: in vivo, Wistar albino rats; details: for body weight, day 1: day 1, in g (unit assumed); for body weight, day 7: day 7, in g (unit assumed); for body weight, day 14: day 14, in g (unit assumed); for body weight, day 21: day 21, in g (unit assumed); for body weight, day 28: day 28, in g (unit assumed)
Summary of the method: (§2)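 Male Wistar albino rats (170–200 g, 8–10 weeks), fasted overnight, given STZ 50 mg/kg i.p. in 0.1 M citrate buffer, then 10% glucose for 3 days. Tail-vein glucose by glucometer at 72 h; >250 mg/dL counted as diabetic. Body weight and blood glucose on days 1, 7, 14, 21 and 28. Means ± SEM, one-way ANOVA with Dunnett's test.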

[3] = test system: overnight fasted normal rats; assay: oral glucose tolerance test; type: in vivo, Wistar albino rats; details: OGTT, glucose 3 g/kg oral
[4] = test system: streptozotocin-induced diabetic Wistar rats; assay: serum profile; type: in vivo, Wistar albino rats; details: STZ-diabetic rats; for (ALP) IU / (SGOT) IU / (SGPT) IU: serum
Summary of the method: as §1

[5] = test system: Balb/C mice; assay: acute toxicity study in mice; type: in vivo; details: for mortality: maximum oral dose of 2000 mg/kg (b.w.); for toxic effects (diarrhea, convulsions, lethargy, sleeping, salivation, tremor): oral up to 2000 mg/kg, observed daily for 2 weeks
Summary of the method: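 Two-phase modified Lorke protocol in Balb/C mice (20–25 g), four per group. Phase 1: control given Tween-80 (2%); other groups received oral test compound at 100, 500 or 1000 mg/kg. Phase 2: oral doses of 1250, 1500 and 2000 mg/kg. Animals observed for the first 24 h, then daily for 2 weeks for diarrhea, convulsions, lethargy, sleeping, salivation and tremors, with mortality monitored.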

[6] = molecular target: α-glucosidase (Saccharomyces cerevisiae, UniProt P53341); assay: α-glucosidase inhibitory activity; type: biochemical; details: read-out: glucosidase inhibition IC50 ± SEM; mean ± SEM
[7] = test system: streptozotocin-induced diabetic Wistar rats; assay: antidiabetic activity: blood glucose in STZ-induced diabetes; type: in vivo, Wistar albino rats
Summary of the method: as §2

[8] = 10 mg/kg p.o. once daily, day 28, 10 mg/kg
[9] = 20 mg/kg p.o. once daily, day 28, 20 mg/kg

Chain of α-glucosidase (P53341 whole entry): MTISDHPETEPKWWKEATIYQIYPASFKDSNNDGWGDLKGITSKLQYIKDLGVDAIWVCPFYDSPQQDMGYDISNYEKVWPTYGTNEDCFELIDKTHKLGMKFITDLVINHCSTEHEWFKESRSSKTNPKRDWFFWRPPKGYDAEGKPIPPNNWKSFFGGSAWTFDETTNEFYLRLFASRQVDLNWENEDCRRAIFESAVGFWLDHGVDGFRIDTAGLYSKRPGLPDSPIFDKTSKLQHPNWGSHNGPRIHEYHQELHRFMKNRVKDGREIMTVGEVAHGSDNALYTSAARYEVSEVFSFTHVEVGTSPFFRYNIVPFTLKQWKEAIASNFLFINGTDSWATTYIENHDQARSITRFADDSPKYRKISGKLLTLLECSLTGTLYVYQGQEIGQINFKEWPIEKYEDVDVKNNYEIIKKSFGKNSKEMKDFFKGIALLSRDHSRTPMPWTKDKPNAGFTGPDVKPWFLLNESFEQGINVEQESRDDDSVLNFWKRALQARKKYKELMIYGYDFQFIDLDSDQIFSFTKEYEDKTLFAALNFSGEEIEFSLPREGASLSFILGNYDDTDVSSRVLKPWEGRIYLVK

“N,N-Dimethyl-4-(4-(p-tolyl)-2,3-dihydrobenzo[b][1,5]thiazepin-2-yl)aniline [14B]” showed an HDL ([1]; 10 mg/kg for 28 days) of 45.25 ± 2.15 mg/dL, an LDL ([1]; 10 mg/kg for 28 days) of 129.08 ± 4.06 mg/dL and a TG ([1]; 10 mg/kg for 28 days) of 144.11 ± 4.39 mg/dL. The “total CH” value ([1]; 10 mg/kg for 28 days, 10 mg/kg) was 149.08 ± 4.12 mg/dL, the HDL ([1]; 20 mg/kg for 28 days) was 55.21 ± 2.66 mg/dL and the LDL ([1]; 20 mg/kg for 28 days) was 110.41 ± 3.90 mg/dL. For the same substance, the TG ([1]; 20 mg/kg for 28 days) was 115.24 ± 4.13 mg/dL, the “total CH” value ([1]; 20 mg/kg for 28 days, 20 mg/kg) was 135.11 ± 4.02 mg/dL and the “body weight, day 1” value ([2]; 10 mg/kg) was 188.5 ± 4.07. The “body weight, day 7” value ([2]; 10 mg/kg) was 186.8 ± 4.39, the “body weight, day 14” value ([2]; 10 mg/kg) was 187.1 ± 4.33 and the “body weight, day 21” value ([2]; 10 mg/kg) was 181.6 ± 4.21. For the same substance, the “body weight, day 28” value ([2]; 10 mg/kg) was 179.3 ± 4.41, the “body weight, day 1” value ([2]; 20 mg/kg) was 189.1 ± 4.19 and the “body weight, day 7” value ([2]; 20 mg/kg) was 188.5 ± 4.21. For the same substance, the “body weight, day 14” value ([2]; 20 mg/kg) was 189.2 ± 4.66, the “body weight, day 21” value ([2]; 20 mg/kg) was 183.4 ± 4.18 and the “body weight, day 28” value ([2]; 20 mg/kg) was 182.5 ± 4.58. The “blood glucose level, 0 min” value ([3]; dose 10 mg/kg) was 104.21 ± 4.67 mg/dL, the “blood glucose level, 30 min” value ([3]; dose 10 mg/kg) was 124.02 ± 4.01 mg/dL and the “blood glucose level, 60 min” value ([3]; dose 10 mg/kg) was 119.33 ± 4.63 mg/dL. For the same substance, the “blood glucose level, 90 min” value ([3]; dose 10 mg/kg) was 114.98 ± 4.03 mg/dL, the “blood glucose level, 120 min” value ([3]; dose 10 mg/kg) was 116.49 ± 4.71 mg/dL and the “blood glucose level, 0 min” value ([3]; dose 20 mg/kg) was 103.87 ± 4.18 mg/dL. For the same substance, the “blood glucose level, 30 min” value ([3]; dose 20 mg/kg) was 119.61 ± 4.55 mg/dL, the “blood glucose level, 60 min” value ([3]; dose 20 mg/kg) was 116.20 ± 4.78 mg/dL and the “blood glucose level, 90 min” value ([3]; dose 20 mg/kg) was 112.69 ± 4.11 mg/dL. The “blood glucose level, 120 min” value ([3]; dose 20 mg/kg) was 111.61 ± 4.97 mg/dL, the insulin level ([4]; 10 mg/kg for 28 days) was 0.690 ± 0.27 ng/mL and the serum creatinine ([4]; 10 mg/kg for 28 days) was 0.75 ± 0.36 mg/dL. The “(ALP) IU” value ([4]; 10 mg/kg for 28 days) was 210.98 ± 4.39 IU, the “(SGOT) IU” value ([4]; 10 mg/kg for 28 days) was 25.56 ± 2.18 IU and the “(SGPT) IU” value ([4]; 10 mg/kg for 28 days) was 25.08 ± 2.78 IU. For the same substance, the insulin level ([4]; 20 mg/kg for 28 days) was 0.697 ± 0.34 ng/mL, the serum creatinine ([4]; 20 mg/kg for 28 days) was 0.72 ± 0.30 mg/dL and the “(ALP) IU” value ([4]; 20 mg/kg for 28 days) was 203.51 ± 4.34 IU. The “(SGOT) IU” value ([4]; 20 mg/kg for 28 days) was 22.20 ± 2.21 IU, the “(SGPT) IU” value ([4]; 20 mg/kg for 28 days) was 22.82 ± 2.91 IU and the mortality [5] was “no mortality”. For the same substance, the “toxic effects (diarrhea, convulsions, lethargy, sleeping, salivation, tremor)” value [5] was “no toxic effects”, the IC50 [6] was 3.34 ± 0.27 µM and the “blood glucose level, day 1” value ([7]; 10 mg/kg p.o. once daily) was 369.82 ± 4.12 mg/dL. The “blood glucose level, day 7” value ([7]; 10 mg/kg p.o. once daily) was 294.04 ± 4.67 mg/dL, the “blood glucose level, day 14” value ([7]; 10 mg/kg p.o. once daily) was 196.39 ± 4.12 mg/dL and the “blood glucose level, day 21” value ([7]; 10 mg/kg p.o. once daily) was 151.11 ± 4.39 mg/dL. The “blood glucose level, day 28” value [7, 8] was 134.20 ± 4.21 mg/dL, the “blood glucose level, day 1” value ([7]; 20 mg/kg p.o. once daily) was 370.33 ± 3.98 mg/dL and the “blood glucose level, day 7” value ([7]; 20 mg/kg p.o. once daily) was 231.69 ± 5.20 mg/dL. The “blood glucose level, day 14” value ([7]; 20 mg/kg p.o. once daily) was 158.26 ± 4.67 mg/dL, the “blood glucose level, day 21” value ([7]; 20 mg/kg p.o. once daily) was 127.21 ± 4.81 mg/dL and the “blood glucose level, day 28” value [7, 9] was 109.71 ± 4.23 mg/dL.
With “2-(4-Fluorophenyl)-4-(p-tolyl)-2,3-dihydrobenzo[b][1,5]thiazepine [13B]” the HDL ([1]; 10 mg/kg for 28 days) was 46.29 ± 2.01 mg/dL, the LDL ([1]; 10 mg/kg for 28 days) was 127.81 ± 4.39 mg/dL and the TG ([1]; 10 mg/kg for 28 days) was 142.93 ± 4.21 mg/dL. For the same substance, the “total CH” value ([1]; 10 mg/kg for 28 days) was 148.67 ± 4.11 mg/dL, the HDL ([1]; 20 mg/kg for 28 days) was 56.08 ± 2.63 mg/dL and the LDL ([1]; 20 mg/kg for 28 days) was 108.91 ± 4.11 mg/dL. For the same substance, the TG ([1]; 20 mg/kg for 28 days) was 114.81 ± 4.41 mg/dL, the “total CH” value ([1]; 20 mg/kg for 28 days) was 134.21 ± 4.77 mg/dL and the “body weight, day 1” value ([2]; 10 mg/kg) was 186.6 ± 4.70. The “body weight, day 7” value ([2]; 10 mg/kg) was 183.4 ± 4.15, the “body weight, day 14” value ([2]; 10 mg/kg) was 186.3 ± 4.22 and the “body weight, day 21” value ([2]; 10 mg/kg) was 180.1 ± 4.12. For the same substance, the “body weight, day 28” value ([2]; 10 mg/kg) was 177.3 ± 4.40, the “body weight, day 1” value ([2]; 20 mg/kg) was 193.6 ± 4.21 and the “body weight, day 7” value ([2]; 20 mg/kg) was 187.2 ± 4.81. For the same substance, the “body weight, day 14” value ([2]; 20 mg/kg) was 191.1 ± 4.14, the “body weight, day 21” value ([2]; 20 mg/kg) was 187.8 ± 3.99 and the “body weight, day 28” value ([2]; 20 mg/kg) was 185.7 ± 4.79. The “blood glucose level, 0 min” value ([3]; dose 10 mg/kg) was 104.80 ± 4.97 mg/dL, the “blood glucose level, 30 min” value ([3]; dose 10 mg/kg) was 120.04 ± 5.04 mg/dL and the “blood glucose level, 60 min” value ([3]; dose 10 mg/kg) was 118.31 ± 4.65 mg/dL. For the same substance, the “blood glucose level, 90 min” value ([3]; dose 10 mg/kg) was 109.81 ± 4.56 mg/dL, the “blood glucose level, 120 min” value ([3]; dose 10 mg/kg) was 113.93 ± 4.67 mg/dL and the “blood glucose level, 0 min” value ([3]; dose 20 mg/kg) was 103.79 ± 5.12 mg/dL. For the same substance, the “blood glucose level, 30 min” value ([3]; dose 20 mg/kg) was 116.81 ± 4.31 mg/dL, the “blood glucose level, 60 min” value ([3]; dose 20 mg/kg) was 114.98 ± 4.34 mg/dL and the “blood glucose level, 90 min” value ([3]; dose 20 mg/kg) was 110.21 ± 3.91 mg/dL. For the same substance, the “blood glucose level, 120 min” value ([3]; dose 20 mg/kg) was 110.04 ± 4.81 mg/dL, the insulin level ([4]; 10 mg/kg for 28 days) was 0.696 ± 0.29 ng/mL and the serum creatinine ([4]; 10 mg/kg for 28 days) was 0.76 ± 0.39 mg/dL. The “(ALP) IU” value ([4]; 10 mg/kg for 28 days) was 208.96 ± 4.22 IU, the “(SGOT) IU” value ([4]; 10 mg/kg for 28 days) was 25.41 ± 2.18 IU and the “(SGPT) IU” value ([4]; 10 mg/kg for 28 days) was 24.76 ± 2.81 IU. For the same substance, the insulin level ([4]; 20 mg/kg for 28 days) was 0.705 ± 0.31 ng/mL, the serum creatinine ([4]; 20 mg/kg for 28 days) was 0.70 ± 0.33 mg/dL and the “(ALP) IU” value ([4]; 20 mg/kg for 28 days) was 201.80 ± 4.71 IU. The “(SGOT) IU” value ([4]; 20 mg/kg for 28 days) was 22.09 ± 2.21 IU, the “(SGPT) IU” value ([4]; 20 mg/kg for 28 days) was 22.03 ± 2.78 IU and the mortality [5] was “no mortality”. For the same substance, the “toxic effects (diarrhea, convulsions, lethargy, sleeping, salivation, tremor)” value [5] was “no toxic effects”, the IC50 [6] was 3.28 ± 0.19 µM and the “blood glucose level, day 1” value ([7]; 10 mg/kg p.o. once daily) was 370.81 ± 4.79 mg/dL. The “blood glucose level, day 7” value ([7]; 10 mg/kg p.o. once daily) was 289.89 ± 4.33 mg/dL, the “blood glucose level, day 14” value ([7]; 10 mg/kg p.o. once daily) was 200.33 ± 4.57 mg/dL and the “blood glucose level, day 21” value ([7]; 10 mg/kg p.o. once daily) was 149.30 ± 4.56 mg/dL. The “blood glucose level, day 28” value [7, 8] was 132.98 ± 4.33 mg/dL, the “blood glucose level, day 1” value ([7]; 20 mg/kg p.o. once daily) was 375.31 ± 5.01 mg/dL and the “blood glucose level, day 7” value ([7]; 20 mg/kg p.o. once daily) was 230.71 ± 4.88 mg/dL. The “blood glucose level, day 14” value ([7]; 20 mg/kg p.o. once daily) was 163.68 ± 4.37 mg/dL, the “blood glucose level, day 21” value ([7]; 20 mg/kg p.o. once daily) was 120.72 ± 4.11 mg/dL and the “blood glucose level, day 28” value [7, 9] was 108.42 ± 3.98 mg/dL.
